The values that follow come from ChEMBL document CHEMBL1144077, “Cytotoxic lignans of Justicia ciliata” (J Nat Prod, 1999).

In brackets after ≈: the same amount, converted by molar mass. Activity calls are given as the source filed them. No cut-off for these calls is given here. Starred links: 1 amine or outer side, 2 acyl side, 3 side chain; linkers in the order of their positions; H or OH if unused. Positions of bridges follow the written chain, without caps; N, C: chain ends. Non-standard residues stand in square brackets, D forms with d. Residues, ends and D or L forms follow the SMILES beside them. Chains are numbered I, II in the order given. Actinocin(1to9) = Cc1c2oc3c(C)ccc(C(=O)[*:2])c3nc-2c(C(=O)[*:1])c(N)c1=O; NMeV = CN[C@H](C(=O)O)C(C)C; Sar = CNCC(=O)O

Data set [1] is described as follows: Cytotoxicity against mouse NIH/3T3-212 cells after 6 days by MTT assay. The settings on record: for Activity: 144 h; for CC50 at 144 h: NIH/3T3-212 cells, read-out: ED50. The data set is classed as cell-based. The method, boiled down:
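212 cells (NIH/3T3 carrying inducible Ha-ras) kept in alpha-MEM with 10% calf serum and antibiotics. 1-3 × 10^3 cells/100 µL seeded, 6 h attachment, then fresh HEPES-supplemented (10 mM, pH 7.3) medium with graded drug concentrations for 6 days at 37 °C. MTT 4 h, DMSO dissolution, read at 550 nm. ED50 in µg/mL.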
For orientation: Formazan colour is commonly taken as a measure of viable cells.

In data set [2] the test system is T-24. Description: Cytotoxicity against human T24 cells after 6 days by MTT assay. The data set is classed as functional. The conditions noted are these: for EC50: T-24, 144 h, read-out: ED50 (the source's name). The gist of the method:
(§1)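 Human lines kept in DMEM with 10% FBS, 2 mM glutamine, penicillin/streptomycin. 1-3 × 10^3 cells/100 µL seeded, 6 h attachment, then medium replaced with fresh medium (plus 10 mM HEPES pH 7.3) holding a range of drug concentrations. Exposure 6 days, 37 °C, CO2. MTT (1 mg/mL stock, 10 µL) for 4 h, DMSO solubilization, absorbance 550 nm. ED50 in µg/mL.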

For data set [3], the system named is PLC-PRF-5. Description: (§2) Cytotoxicity against human PLC/PRF/5 cells after 6 days by MTT assay. The class given is functional. The method, boiled down:
as §1

Data set [4] concerns SiHa. Description: Cytotoxicity against human SiHa cells after 6 days by MTT assay. The class given is functional. The settings on record: for EC50: Homo sapiens, SiHa, 144 h, read-out: ED50 (the source's name). The method, boiled down: as §1
The test system of data set [5] is HT-3. The data set is described as follows: Cytotoxicity against human HT-3 cells after 6 days by MTT assay. The class given is functional. The settings on record: for EC50: Homo sapiens, HT-3, 144 h, read-out: ED50 (the source's name). The gist of the method: as §1
For data set [6], the system named is Ca-Ski. The data set is described as follows: Cytotoxicity against human CaSki cells after 6 days by MTT assay. The class given is functional. The settings on record: for EC50: 144 h, read-out: ED50 (the source's name). The gist of the method:
as §1

A short description of data set [7]: as §2. The class given is functional. The conditions noted are these: PLC-PRF-5, 144 h, read-out: ED50 (the source's name). The gist of the method:
as §1

With `COC(=O)C(Cc1ccc2c(c1)OCO2)C(Cc1ccc2c(c1)OCO2)C(=O)OC` (stereo not drawn), in data set [1], the Activity result is “Not Active”. Besides, the outcome in data set [2], in data set [3], in data set [4], in data set [5] and in data set [6] was inactive.

On to `COc1ccc(-c2c3c(c(O)c4cc5c(cc24)OCO5)COC3=O)cc1OC`, for which, in data set [1], the Activity entry is recorded as “Not Active”. Besides, the outcome in data set [2], in data set [3], in data set [4], in data set [5] and in data set [6] was inactive.

`COc1ccc(-c2c3c(c(OC)c4cc5c(cc24)OCO5)COC3=O)cc1OC` [CHINENSINAPHTHOL METHYL ETHER]: the Activity result in data set [1] is reported as “Not Active”. In addition, the result in data set [2], in data set [3], in data set [4], in data set [5] and in data set [6] was inactive.

With `COc1cc(-c2c3c(c(OC)c4cc(OC)c(OC)cc24)COC3=O)ccc1O` [CILINAPHTHALIDE A], the CC50 at 144 h in data set [1] is above 8 µg/mL. Further, the EC50 in data set [2] amounted to 1.3 µg/mL (≈ 3.28 µM); in data set [7] it was 12 µg/mL (≈ 30.3 µM); in data set [4], 6.4 µg/mL (≈ 16.1 µM); in data set [5], 0.3 µg/mL (≈ 0.757 µM); in data set [6], 3 µg/mL (≈ 7.57 µM).

As for `COc1ccc(-c2c3c(c(OC)c4cc(OC)c(OC)cc24)COC3=O)cc1OC` [CILINAPHTHALIDE B], the Activity entry in data set [1] is “Not Active”. In addition, the outcome in data set [2], in data set [3], in data set [4], in data set [5] and in data set [6] was inactive.

Consider `Cc1c2oc3c(C)ccc(C(=O)N[C@@H]4C(=O)N[C@H](C(C)C)C(=O)N5CCC[C@H]5C(=O)N(C)CC(=O)N(C)[C@@H](C(C)C)C(=O)O[C@@H]4C)c3nc-2c(C(=O)N[C@@H]2C(=O)N[C@H](C(C)C)C(=O)N3CCC[C@H]3C(=O)N(C)CC(=O)N(C)[C@@H](C(C)C)C(=O)O[C@@H]2C)c(N)c1=O` [DACTINOMYCIN] (I: T[dV]P[Sar][NMeV] / II: T[dV]P[Sar][NMeV]; ester I:1-I:C, II:1-II:C; linker I:N-II:N via Actinocin(1to9)), for which the EC50 in data set [2] is 0.0015 µg/mL (≈ 0.00119 µM); in data set [7], 0.0014 µg/mL (≈ 0.00112 µM); in data set [6] it was 0.0019 µg/mL (≈ 0.00151 µM). The ED50 was 8.1 ×10⁻⁴ ug/ml in data set [4] and 5.6 ×10⁻⁴ ug/ml in data set [5].

`COc1cc2c(OC)c3c(c(-c4ccc5c(c4)OCO5)c2cc1OC)C(=O)OC3` [JUSTICIDIN A]: the CC50 at 144 h in data set [1] came to 0.0227 µg/mL (≈ 0.0576 µM). In addition, the EC50 in data set [2] came to 0.002 µg/mL (≈ 0.00507 µM); in data set [7] it was 0.0022 µg/mL (≈ 0.00558 µM); in data set [4], 0.0074 µg/mL (≈ 0.0188 µM); in data set [5], 0.0018 µg/mL (≈ 0.00456 µM); in data set [6] it was 0.003 µg/mL (≈ 0.00761 µM).

Consider `COc1cc2c(OC)c3c(c(-c4ccc5c(c4)OCO5)c2cc1OC)COC3=O` [NEOJUSTICIN B], for which the Activity entry in data set [1] is “Not Active”. Moreover, the result in data set [2], in data set [3], in data set [4], in data set [5] and in data set [6] was inactive.

For the compound `COc1c2c(c(-c3ccc4c(c3)OCO4)c3cc4c(cc13)OCO4)C(=O)OC2` [TAIWANIN E METHYL ETHER], the CC50 at 144 h in data set [1] was above 8 µg/mL. In addition, the EC50 is 5 µg/mL (≈ 13.2 µM) in data set [2]; 6.8 µg/mL (≈ 18 µM) in data set [7]; 6.1 µg/mL (≈ 16.1 µM) in data set [4]; 2.6 µg/mL (≈ 6.87 µM) in data set [5]; above 8 µg/mL in data set [6].
